Calls of active or inactive are those of the source. The rule behind the calls is not given here.
What was measured:
[1] = Inhibition of transglycosylase activity of Escherichia coli PBP1b incubated for 30 mins by continous fluorescence assay
Staphylococcus aureus [2] = assay: Antibacterial activity against methicillin-resistant Staphylococcus aureus ATCC 43300 assessed as no visual turbidity by broth microdilution method; format: functional
How it was run: (§1)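 Mueller-Hinton broth microdilution per EUCAST/CLSI, 200 µL final volume. Compounds taken from 10 mg/mL DMSO stocks and diluted 20-fold in broth just before use. Inoculum was colonies from overnight plates, adjusted to 0.5 McFarland (about 1.10^8 CFU/mL) in 0.085% NaCl, then diluted 100-fold in broth. MIC was the lowest dilution with no visible turbidity.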

Staphylococcus aureus [3] = assay: Antibacterial activity against Staphylococcus aureus ATCC 25923 assessed as no visual turbidity by broth microdilution method; format: functional; how it was run: as §1
Escherichia coli [4] = assay: Inhibition of transglycosylase activity of Escherichia coli PBP1b assessed as remaining activity at 500 uM incubated for 30 mins by continous fluorescence assay
How it was run: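 Continuous fluorescence TG assay at 30 °C with purified E. coli PBP1b (100 nM) and dansyl-lipid II (10 µM) plus 1 U muramidase (Cellosyl). Fluorescence (ex 355/em 536 nm) read for 30 min. Relative activity measured with compound at 500 µM.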

Escherichia coli [5] = assay: Antibacterial activity against Escherichia coli ATCC 8739 assessed as no visual turbidity by broth microdilution method; format: functional
How it was run: (§2)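 Broth microdilution in Mueller-Hinton broth following the EUCAST/CLSI procedure. Compounds were made as 10 mg/mL DMSO stocks, diluted 20-fold in broth just before use. Inoculum: colonies suspended to 0.5 McFarland (~1×10^8 CFU/mL) in 0.085% NaCl, then diluted 100-fold in broth. MIC is the lowest dilution with no visible turbidity.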

Enterococcus faecium = assay: Antibacterial activity against Enterococcus faecium ATCC 19434 assessed as no visual turbidity by broth microdilution method; format: functional; how it was run: as §2
[6] = Inhibition of Staphylococcus aureus mtgA after 30 mins by continous fluorescence assay
[7] = molecular target: T1, Penicillin-binding protein 2 (Staphylococcus aureus, UniProt Q53729); assay: Inhibition of Staphylococcus aureus PBP2 transglycosylase activity after 30 mins by continous fluorescence assay
T1 sequence (Q53729 whole entry): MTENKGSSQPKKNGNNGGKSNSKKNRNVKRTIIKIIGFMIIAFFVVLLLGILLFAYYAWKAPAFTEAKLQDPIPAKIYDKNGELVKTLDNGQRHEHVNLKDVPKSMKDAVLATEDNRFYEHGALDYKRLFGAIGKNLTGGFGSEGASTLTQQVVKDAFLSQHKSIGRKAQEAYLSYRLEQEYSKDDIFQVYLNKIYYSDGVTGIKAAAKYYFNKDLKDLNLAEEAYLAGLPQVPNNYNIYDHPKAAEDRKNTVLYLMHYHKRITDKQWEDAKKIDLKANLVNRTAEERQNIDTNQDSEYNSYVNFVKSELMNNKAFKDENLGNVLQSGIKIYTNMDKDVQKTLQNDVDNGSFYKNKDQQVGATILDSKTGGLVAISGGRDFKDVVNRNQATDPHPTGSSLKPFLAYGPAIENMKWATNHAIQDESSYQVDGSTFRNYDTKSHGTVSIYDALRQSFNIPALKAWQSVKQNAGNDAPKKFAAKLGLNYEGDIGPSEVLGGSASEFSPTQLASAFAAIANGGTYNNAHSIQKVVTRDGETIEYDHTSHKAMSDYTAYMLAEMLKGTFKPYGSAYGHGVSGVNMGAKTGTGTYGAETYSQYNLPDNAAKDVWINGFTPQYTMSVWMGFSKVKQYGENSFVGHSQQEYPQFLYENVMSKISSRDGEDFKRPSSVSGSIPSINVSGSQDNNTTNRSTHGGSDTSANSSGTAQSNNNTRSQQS

[8] = Inhibition of Thermotoga maritima PBP1A transglycosylase activity after 30 mins by continous fluorescence assay
[9] = Inhibition of Enterococcus hirae PBP2 transglycosylase activity after 30 mins by continous fluorescence assay
HEK293 = assay: Cytotoxicity against HEK293 cells assessed as reduction in cell viability at 8 ug/ml after 24 hrs by MTS assay; format: cell-based; conditions: human, hek293, 24 h
How it was run: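 HEK293 cells grown in DMEM with 10% FBS, 2 mM glutamine and penicillin/streptomycin at 37 °C, 5% CO2. Cells seeded at 2×10^4 per well and allowed to adhere 24 h. Compound added at 8 µg/mL final from an 8 mg/mL DMSO stock, with vehicle controls, in triplicate for 24 h. Metabolic activity read by MTS (CellTiter 96 AQueous One).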

[10] = Binding affinity to lipid2 in carboxyfluorescein loaded DOPC large unilamellar vesicle assessed as inhibition of nisin-induced carboxyfluorescein leakage at 3 uM preincubated for 2 mins followed by nisin addition measured after 50 secs
How it was run: (§3)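 DOPC LUVs (200-nm extrusion) containing 0.1 mol% lipid II and loaded with 50 mM CF, used at 20 µM lipid in 10 mM Tris, 150 mM NaCl, pH 7.5. Compound (from 1 mM DMSO stock) preincubated 2 min, then 20 nM nisin added. Leakage read at ex 492/em 516 nm and normalized to Triton X-100 total release. Residual nisin activity at 50 s is expressed relative to a no-compound control; run in triplicate.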

[11] = Binding affinity to lipid2 in carboxyfluorescein loaded DOPC large unilamellar vesicle assessed as inhibition of nisin-induced carboxyfluorescein leakage at 1.5 uM preincubated for 2 mins followed by nisin addition measured after 50 secs; how it was run: as §3

## COc1ccc2c(c1)c(CCNC(=N)N)cn2Cc1ccc(F)c(F)c1
[1]
  IC50: > 250 µM
Staphylococcus aureus [2]
  MIC: 162 µM
Staphylococcus aureus [3]; read-out: MIC
  MIC: 81 µM
Escherichia coli [4]
  Activity: 28%
Escherichia coli [5]
  MIC: 81 µM
Enterococcus faecium
  MIC: 324 µM

## CSc1ccc2c(c1)c(CCN)c(C)n2Cc1ccc(Cl)c(Cl)c1 [listing 1 of 3 here]
[1]
  IC50: 29 µM
Staphylococcus aureus [2]
  MIC: 9.6 µM
Staphylococcus aureus [3]
  MIC: 16 µg/mL
[6]
  IC50: 27 µM
[7]
  IC50: 20.7 µM
[8]
  IC50: 56 µM
[9]
  IC50: 33 µM
HEK293
  Activity: Toxic
Escherichia coli [5]
  MIC: 616 µM
Enterococcus faecium
  MIC: 76 µM

## Cl.NCCc1cn(Cc2ccc(Cl)c(Cl)c2)c2ccccc12
[1]
  IC50: 103 µM
Staphylococcus aureus [2]
  MIC: 45 µM
Staphylococcus aureus [3]; read-out: MIC
  MIC: 45 µM
Escherichia coli [4]
  Activity: 15%
HEK293
  Activity: Toxic
Escherichia coli [5]
  MIC: 45 µM
Enterococcus faecium
  MIC: 11 µM

## COc1ccc2c(c1)c(CCNC(=N)N)c(C)n2Cc1ccc(Cl)c(Cl)c1.Cl
[10]
  inhibition: > 90%
[1]
  IC50: 39 µM
Staphylococcus aureus [2]
  MIC: 9.1 µM
Staphylococcus aureus [3]; read-out: MIC
  MIC: 9.1 µM
Escherichia coli [4]
  Activity: 4%
HEK293
  Activity: Non-toxic
Escherichia coli [5]
  MIC: 72 µM
Enterococcus faecium
  MIC: 9.1 µM
[11]
  Activity: Active

## COc1ccc2c(c1)c(CCN)cn2Cc1ccc(F)c(F)c1
Escherichia coli [4]
  Activity: 88%

## COc1ccc2c(c1)c(CCN)c(C)n2Cc1ccc(F)c(F)c1
[1]
  IC50: > 250 µM
Staphylococcus aureus [2]
  MIC: 174 µM
Staphylococcus aureus [3]; read-out: MIC
  MIC: 174 µM
Escherichia coli [4]
  Activity: 28%
Escherichia coli [5]
  MIC: 174 µM
Enterococcus faecium
  MIC: 174 µM

## COc1ccc(Cn2cc(CCN)c3ccccc32)cc1
Escherichia coli [4]
  Activity: 80%

## NCCc1cn(Cc2ccccc2)c2ccccc12
Escherichia coli [4]
  Activity: 93%

## NCCc1cn(Cc2cccc(Cl)c2)c2ccccc12
[1]
  IC50: > 250 µM
Staphylococcus aureus [2]
  MIC: 100 µM
Staphylococcus aureus [3]; read-out: MIC
  MIC: 100 µM
Escherichia coli [4]
  Activity: 54%
Escherichia coli [5]
  MIC: 100 µM
Enterococcus faecium
  MIC: 100 µM

## CSc1ccc2c(c1)c(CCN)c(C)n2Cc1ccc(Cl)c(Cl)c1 [listing 2 of 3 here]
[1]
  IC50: 21 µM

## N#Cc1cccc(Cn2cc(CCN)c3ccccc32)c1
Escherichia coli [4]
  Activity: 94%

## N=C(N)NCCc1cn(Cc2cccc(Cl)c2)c2ccccc12
[1]
  IC50: 166 µM
Staphylococcus aureus [2]
  MIC: 145 µM
Staphylococcus aureus [3]; read-out: MIC
  MIC: 145 µM
Escherichia coli [4]
  Activity: 15%
Escherichia coli [5]
  MIC: 145 µM
Enterococcus faecium
  MIC: 73 µM

## CSc1ccc2c(c1)c(CCN)c(C)n2Cc1ccc(Cl)c(Cl)c1 [listing 3 of 3 here]
Escherichia coli [4]
  Activity: 1%

## CSc1ccc2c(c1)c(CCN)c(C)n2Cc1ccccc1
[1]
  IC50: > 250 µM
Staphylococcus aureus [2]
  MIC: 184 µM
Staphylococcus aureus [3]; read-out: MIC
  MIC: 92 µM
Escherichia coli [4]
  Activity: 31%
Escherichia coli [5]
  MIC: 369 µM
Enterococcus faecium
  MIC: 92 µM

## COc1cccc(Cn2cc(CCN)c3ccccc32)c1
Escherichia coli [4]
  Activity: 86%

## COc1ccc2c(c1)c(CCN)cn2Cc1ccc(C#N)cc1
Escherichia coli [4]
  Activity: 105%

## COc1ccc(Cn2cc(CCNC(=N)N)c3ccccc32)cc1
Escherichia coli [4]
  Activity: 67%

## NCCc1cn(Cc2ccc(F)cc2)c2ccccc12
Escherichia coli [4]
  Activity: 97%

## COc1ccc2c(c1)c(CCN)c(C)n2Cc1ccc(C#N)cc1
Escherichia coli [4]
  Activity: 118%

## N=C(N)NCCc1cn(Cc2ccccc2)c2ccccc12
Escherichia coli [4]
  Activity: 73%

## COc1ccc2c(c1)c(CCN)c(C)n2Cc1ccccc1
Escherichia coli [4]
  Activity: 75%

## Cl.N=C(N)NCCc1cn(Cc2ccc(F)c(F)c2)c2ccccc12
[1]
  IC50: 97 µM
Staphylococcus aureus [2]
  MIC: 88 µM
Staphylococcus aureus [3]; read-out: MIC
  MIC: 44 µM
Escherichia coli [4]
  Activity: 10%
HEK293
  Activity: Non-toxic
Escherichia coli [5]
  MIC: 44 µM
Enterococcus faecium
  MIC: 88 µM

## NCCc1cn(Cc2ccc(F)c(F)c2)c2ccccc12
[1]
  IC50: > 250 µM
Staphylococcus aureus [2]
  MIC: 397 µM
Staphylococcus aureus [3]; read-out: MIC
  MIC: 198 µM
Escherichia coli [4]
  Activity: 62%
Escherichia coli [5]
  MIC: 198 µM
Enterococcus faecium
  MIC: 198 µM

## Cl.N=C(N)NCCc1cn(Cc2ccc(Cl)c(Cl)c2)c2ccccc12
[1]
  IC50: 51 µM
Staphylococcus aureus [2]
  MIC: 20 µM
Staphylococcus aureus [3]; read-out: MIC
  MIC: 20 µM
Escherichia coli [4]
  Activity: 1%
HEK293
  Activity: Non-toxic
Escherichia coli [5]
  MIC: 40 µM
Enterococcus faecium
  MIC: 10 µM

## COc1ccc2c(c1)c(CCN)c(C)n2Cc1ccc(Cl)c(Cl)c1.Cl
[1]
  IC50: 104 µM
Staphylococcus aureus [2]
  MIC: 40 µM
Staphylococcus aureus [3]; read-out: MIC
  MIC: 20 µM
Escherichia coli [4]
  Activity: 5%
HEK293
  Activity: Toxic
Escherichia coli [5]
  MIC: 20 µM
Enterococcus faecium
  MIC: 20 µM

## N#Cc1cccc(Cn2cc(CCNC(=N)N)c3ccccc32)c1
Escherichia coli [4]
  Activity: 79%

## COc1ccccc1Cn1cc(CCN)c2ccccc21
Escherichia coli [4]
  Activity: 96%

## COc1ccccc1Cn1cc(CCNC(=N)N)c2ccccc21
[1]
  IC50: > 250 µM
Staphylococcus aureus [2]
  MIC: 89 µM
Staphylococcus aureus [3]; read-out: MIC
  MIC: 89 µM
Escherichia coli [4]
  Activity: 29%
Escherichia coli [5]
  MIC: > 356 µM
Enterococcus faecium
  MIC: 44 µM

## COc1cccc(Cn2cc(CCNC(=N)N)c3ccccc32)c1
[1]
  IC50: > 250 µM
Staphylococcus aureus [2]
  MIC: 146 µM
Staphylococcus aureus [3]; read-out: MIC
  MIC: 73 µM
Escherichia coli [4]
  Activity: 55%
Escherichia coli [5]
  MIC: 73 µM
Enterococcus faecium
  MIC: 293 µM

## COc1ccc2c(c1)c(CCNC(=N)N)cn2Cc1ccc(Cl)c(Cl)c1.Cl
[1]
  IC50: 50 µM
Staphylococcus aureus [2]
  MIC: 19 µM
Staphylococcus aureus [3]; read-out: MIC
  MIC: 19 µM
Escherichia coli [4]
  Activity: 9%
HEK293
  Activity: Non-toxic
Escherichia coli [5]
  MIC: 37 µM
Enterococcus faecium
  MIC: 19 µM
[11]
  Activity: Active

## N=C(N)NCCc1cn(Cc2ccc(F)cc2)c2ccccc12
[1]
  IC50: > 250 µM
Staphylococcus aureus [2]
  MIC: 369 µM
Staphylococcus aureus [3]; read-out: MIC
  MIC: 92 µM
Escherichia coli [4]
  Activity: 42%
Escherichia coli [5]
  MIC: 184 µM
Enterococcus faecium
  MIC: 184 µM

## COc1ccc2c(c1)c(CCN)cn2Cc1ccc(Cl)c(Cl)c1.Cl
[1]
  IC50: 193 µM
Staphylococcus aureus [2]
  MIC: 83 µM
Staphylococcus aureus [3]; read-out: MIC
  MIC: 83 µM
Escherichia coli [4]
  Activity: 24%
HEK293
  Activity: Toxic
Escherichia coli [5]
  MIC: 166 µM
Enterococcus faecium
  MIC: 83 µM

Reference: ChEMBL document CHEMBL3745642, “Structure-Activity Relationships of Novel Tryptamine-Based Inhibitors of Bacterial Transglycosylase” (J Med Chem, 2015)
